Measurements pooled from the literature.
Compare with care: the assays were run in different laboratories.
Sample: plasma
Route: intravenous

SMILES	system	conditions	clearance
Cc1nc(Nc2ncc(C(=O)Nc3c(C)cccc3Cl)s2)cc(N2CCN(CCO)CC2)n1	male Sprague-Dawley rat	1 mg/kg	21.7 mL/min/kg
COc1cc(-c2cc(C(C)=O)n3ccccc23)c(OC)cc1Cn1ccnc1	male Sprague-Dawley rat	5 mg/kg	20.1 mL/min/kg
Cc1nc(Nc2ncc(C(=O)Nc3c(C)cccc3Cl)s2)cc(N2CC[C@H](N)C2)n1	male Sprague-Dawley rat	1 mg/kg	51.7 mL/min/kg
COc1ccc(N(Cc2csc(-c3ccccc3)n2)C(=O)CCCCCC(=O)NO)cc1	female Sprague-Dawley rat	5 mg/kg	6810 mL/min/kg
COc1ccc(-c2coc3cc(O)cc(O)c3c2=O)cc1	rat	2 mg/kg	48.9 mL/min/kg
O=C1CCC(N2Cc3cc(C4CCN(Cc5ccccc5)CC4)ccc3C2=O)C(=O)N1 (stereo not drawn)	male Sprague-Dawley rat	1 mg/kg	51.4 mL/min/kg
Cc1cc(S(=O)(=O)NC2CC(N3CCN(CC4CCN(c5cccc6c5n(C)c(=O)n6C5CCC(=O)NC5=O)CC4)C4(CC4)C3)C2)ccc1Nc1ncc(C(F)(F)F)c(N2CCC[C@](C)(O)C2)n1 (stereo partly drawn)	rat	2 mg/kg	35 mL/min/kg
[2H]c1cc(C)c(NC(=O)c2cnc(Nc3cc(N4CCC(O)CC4)nc(C)n3)s2)c(Cl)c1	male Sprague-Dawley rat	1 mg/kg	33.3 mL/min/kg
CNS(=O)(=O)c1ccc(Nc2ncc3cc(Cl)c(=O)n(C4CCCC4)c3n2)c(C)c1	rat	2 mg/kg	50 mL/min/kg
O=c1c(NCCc2cccc(Cl)c2)c(Nc2ccc(Cl)cc2)c1=O	male Sprague-Dawley rat	1 mg/kg	29.3 mL/min/kg
C[C@H]1CN(c2ccc(C3CCC(=O)NC3=O)cc2F)CCN1CC12CCC(NS(=O)(=O)c3ccc(Nc4ncc(C(F)(F)F)c(N5CCC[C@](C)(O)C5)n4)c(F)c3)(CC1)CO2 (stereo partly drawn)	rat	2 mg/kg	18 mL/min/kg
C=CCn1c(=O)c2cnc(Nc3ccc(N4CCN(C)CC4)cc3)nc2n1-c1ccc2c(n1)[C@@](O)(CC)CC2	rat	3 mg/kg	33 mL/min/kg
